Compounds with a hit are over-represented: about 4.8% of the library has one in this group of screens.
UPR XBP1 act – adaptive UPR (XBP1) activation; CHO-XBP1 luciferase reporter, IRE1-XBP1 UPR activation, luminescence; percent of tunicamycin response, DMSO as zero; activation, % at 20 µM; actives 0.33% (n = 330,000); AID 463104;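 active means versus positive control, 20 µM dose yields 30% or more activation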
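Material – CHO cell line with stable XBP1 luciferase reporter · Buffer or medium – F12 plus 10% FBS · Compound – single point, 20 µM final compound, 1% DMSO · Schedule – 16-18 h cell attachment at 37 °C, then 6 h compound exposure · Signal – Steady-Glo luminescence read · Benchmarks – high control tunicamycin 10 µg/mL final, low control DMSO vehicle only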
SKKanGAS inh – inhibitors of SKKanGAS S. pyogenes growth in kanamycin (SK-promoter or general growth effect); BacTiter-Glo, 6 h; inhibition, % at 7.5 µM; actives 1.3% (n = 300,000); AID 1662;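 active means mean replicate score, as percent of positive control median, at least 50; inconclusive means mean below 50 but one replicate at or above 50; inactive means mean and every replicate below 50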;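 further: strain carries kanamycin resistance gene driven by streptokinase promoter and grows in 40 µg/ml kanamycin; loss of luminescence reflects streptokinase promoter inhibition or plain growth inhibition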
CSC inhib – blocks cancer stem cells; cancer stem cell-like cells viability, luminescence; inhibition, % at 7.5 µM; actives 1.1% (n = 300,000); in the data active means inhibition above about 75%; inconclusive means no clear call, values can overlap the other calls; tested in HMLE shEcad cells
Mdm2-MdmX inh – human Mdm2/MdmX binding inhibition; SaOS-2 split-luciferase Mdm2/MdmX complementation, luminescence; inhibition, % at 8 µM; actives 3% (n = 330,000);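 active means inhibition of at least 50% at 8 µM in the primary screen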
Target sequence (O15151 whole entry, looked up): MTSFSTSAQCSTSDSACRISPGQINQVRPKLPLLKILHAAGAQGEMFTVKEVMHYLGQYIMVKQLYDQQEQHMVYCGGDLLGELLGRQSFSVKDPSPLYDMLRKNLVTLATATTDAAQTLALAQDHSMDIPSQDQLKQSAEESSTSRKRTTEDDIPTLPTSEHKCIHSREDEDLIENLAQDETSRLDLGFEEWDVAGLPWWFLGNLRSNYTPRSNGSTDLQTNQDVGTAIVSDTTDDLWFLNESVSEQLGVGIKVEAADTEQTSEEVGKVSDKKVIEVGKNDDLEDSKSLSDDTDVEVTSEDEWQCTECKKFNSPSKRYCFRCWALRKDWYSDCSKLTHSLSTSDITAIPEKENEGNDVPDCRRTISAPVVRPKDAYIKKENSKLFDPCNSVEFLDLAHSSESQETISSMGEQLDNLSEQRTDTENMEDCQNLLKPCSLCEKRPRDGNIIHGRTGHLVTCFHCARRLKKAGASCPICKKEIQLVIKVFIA
Target sequence (Q00987 whole entry, looked up): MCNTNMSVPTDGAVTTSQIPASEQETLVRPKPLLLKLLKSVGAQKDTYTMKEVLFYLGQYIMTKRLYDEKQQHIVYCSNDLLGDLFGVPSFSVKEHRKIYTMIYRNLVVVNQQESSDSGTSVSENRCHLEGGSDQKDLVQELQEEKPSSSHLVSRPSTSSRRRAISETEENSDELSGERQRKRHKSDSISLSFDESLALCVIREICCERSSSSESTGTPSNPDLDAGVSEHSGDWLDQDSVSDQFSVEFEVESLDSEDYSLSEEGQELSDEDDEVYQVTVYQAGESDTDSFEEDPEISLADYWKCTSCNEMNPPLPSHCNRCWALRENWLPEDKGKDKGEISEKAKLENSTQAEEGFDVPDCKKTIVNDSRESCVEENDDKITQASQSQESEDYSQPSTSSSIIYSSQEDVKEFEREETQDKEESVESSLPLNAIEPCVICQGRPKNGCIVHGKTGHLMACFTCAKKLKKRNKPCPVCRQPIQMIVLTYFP
Beta cell apopt – blocks beta cell apoptosis | INS-1E cytokine-induced death, ATP luminescence, 48 h; percent of positive-control rescue, neutral wells zero | protection from apoptosis, % (concentration not given with the values) | actives 0.8% (n = 300,000);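 active means Every replicate reaches about 75%, or at least half do and their mean reaches it too, limit read from the data; inconclusive means At least half of replicates reach the limit but their mean does not; inactive means Under half of replicates reach the limit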;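 further: higher means more ATP so stronger rescue from cytokine killing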
CHOP UPR activ – apoptotic UPR (CHOP) activation. activation, % at 10 µM. actives 0.34% (n = 330,000). CHO-CHOP luciferase reporter, luminescence; percent of tunicamycin response over DMSO baseline;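 active means at 10 µM dose, activation of 40% or more, normalized to positive control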
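Test system: CHO-CHOP cells, stable luciferase reporter of PERK-eIF2a-CHOP signalling | Quantity: 500 CHO-CHOP cells per well | Buffer or medium: F12 plus 10% serum | Compound dosing: 10 µM single point, 0.5% DMSO | Schedule: 6 h compound treatment, 37 °C | Signal: Luciferase luminescence | Control set: Tunicamycin high control, DMSO low control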
Numbers stand for hits; i = inactive; ? = inconclusive; nt = no result given.

SMILES | UPR XBP1 act | SKKanGAS inh | CSC inhib | Mdm2-MdmX inh | Beta cell apopt | CHOP UPR activ
COc1cccc2nc3cc(C)c(C)cc3nc12 | i | 54.4 | i | i | i | i
Cc1nnc(SCC2=C(C(=O)O)N3C(=O)C(NC(=O)c4cc(F)c(F)cc4Cl)C3SC2)s1 (stereo not given) | i | 109 | i | i | i | i
COc1ccc(NS(=O)(=O)c2cc(NC(=O)c3ccc(=O)[nH]n3)ccc2N2CCOCC2)cc1 | i | nt | nt | i | i | i
CCN(CC)C(=O)CSC(Nc1ccc(F)cc1)=C(C#N)C#N | i | i | i | i | i | i
Nc1nc(NC(=O)c2ccc(Cl)cc2)nn1-c1ccccc1 | i | i | i | i | i | i
O=C(c1cn(-c2ccccc2)nc1-c1cccnc1)N1CCN(S(=O)(=O)c2cccc(F)c2)CC1 | i | nt | i | i | i | i
COc1ccc(NC(=O)c2cc(-c3ccccc3OC)on2)cc1 | nt | i | 79.7 | nt | i | nt
O=C(NCc1ccc(C(F)(F)F)cc1)c1ccc2c(c1)S(=O)(=O)c1ccccc1C2=O | i | 51 | i | i | i | i
CCN(CC)c1ccc(N=C2C(=O)Nc3ccccc32)cc1 | i | i | i | i | 87 | i
CC1C(=O)N2CCCc3cc(S(=O)(=O)N(C)CCC#N)cc1c32 (stereo not given) | i | i | i | i | i | i
CCNC(=O)Nc1cc(S(=O)(=O)Nc2ccc(OC)cc2)ccc1N1CCOCC1 | i | nt | i | i | 89 | i
COc1cc(OC)cc(C(=O)Nc2nc(CC(=O)NCc3ccccc3OC)cs2)c1 | i | 62 | nt | i | i | i
CC(C)(C)NCC(O)COc1ccccc1C1CCCC1 (stereo not given) | i | nt | i | i | i | i
O=C(N/N=C/c1ccc2c(c1)OCO2)c1ccc(COCC(F)(F)C(F)F)cc1 | i | i | 83 | i | i | i
O=C(Nc1ccccc1Cl)c1ccc2nc(N3CCOCC3)sc2c1 | i | i | i | i | i | i
COc1ccc(-c2ccnc(-c3ccncc3)n2)cc1 | i | i | i | i | nt | i
COc1ccc(CNC(=O)CSc2cccc3cccnc23)cc1 | i | i | nt | i | nt | i
O=C(O)c1ccc(/C=C2\SC(=S)N(Nc3ccccc3)C2=O)cc1 | i | i | i | i | 91 | i
Cc1cccc(-c2nnc(SCC#N)n2-c2cccc(Cl)c2)c1 | i | i | i | i | i | i
CC(=O)Nc1cccc(C(=O)/C=C/c2ccc(N(C)C)cc2)c1 | i | i | i | i | i | i
OCCN(CCO)c1ccc(C(c2ccc(Cl)cc2)c2ccc(N(CCO)CCO)cc2Cl)c(Cl)c1 | i | 93 | i | i | i | i
COc1cccc(/C=C(/C(=O)OCC(=O)NC2CCCC(C)C2C)c2ccccc2)c1 (stereo not given) | nt | 65 | i | nt | i | nt
COc1ccc2c(c1)O[C@H](c1ccc3c(c1)OCO3)[C@@H](OC(=O)N[C@H]1CCCc3ccccc31)C2=O | i | nt | i | i | i | i
Cc1ccc(-c2csc3ncnc(-n4cnc5ccccc54)c23)cc1 | i | i | 76.7 | i | i | i
COc1cccc(C(=O)NC(=S)Nc2ccccc2N2CCCCC2)c1 | i | 65 | i | i | nt | i
SMILES | UPR XBP1 act | SKKanGAS inh | CSC inhib | Mdm2-MdmX inh | Beta cell apopt | CHOP UPR activ
C=CCn1c(SCC(=O)N(C)c2c(N)n(Cc3ccccc3)c(=O)[nH]c2=O)nnc1-c1ccccc1OC | i | i | i | i | i | i
c1ccc2c(c1)[nH]c1c(N3CCCC3)ncnc12 | i | i | nt | i | i | i
Cc1cc(C)c2c(=O)n(CC(=O)N3CCC(Cc4ccccc4)CC3)sc2n1 | i | i | nt | i | nt | 41
O=C(COC(=O)c1ccc2ncsc2c1)Nc1ccccc1Cl | i | nt | i | i | i | i
O=C(NCc1cccnc1)/C(=C\c1ccc(-c2ccc(Cl)c(Cl)c2)o1)S(=O)(=O)c1ccccc1 | nt | i | 113 | nt | 105 | nt
Cc1cccc(C(=O)NCCc2nnc(SCC(=O)Nc3cccc(C(=O)O)c3)n2C)c1 | i | nt | i | i | i | i
